Measurements as given in ChEMBL document CHEMBL5150059, “Transcriptional Inhibition of MicroRNA miR-122 by Small Molecules Reduces Hepatitis C Virus Replication in Liver Cells” (J Med Chem, 2022).
pEC50, pKd: −log10 of the molar value. Active and inactive are the calls of the source. No cut-off for these calls is given here.

Test system: Huh-7
Assay: Inhibition of pGL3-miR-122 (unknown origin) promotor activity transfected in Huh-7 cells harboring HNF4alpha mutant by measuring reversal of mir-122 activity at 25 uM after 48 hrs by Bright-glo luciferase assay
Format: cell-based
Details: not given
Procedure, shortened: (§1)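 Huh7 cells transfected 3 h with pGL3-miR122 promoter–firefly reporter, parent or with transcription-factor site mutated/deleted. Then treated 48 h with 25 μM compound or 0.1% DMSO, in triplicate. Read by Bright-Glo luminescence; XTT viability assayed in parallel. Luminescence divided by viability, normalized to DMSO per reporter. Three independent experiments.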

SMILES	inhibition
COc1cc(C)c(C(C)C)cc1S(=O)(=O)N(C)c1ccccc1C	64%

Test system: Renilla
Assay: Inhibition of recombinant renilla luciferase at 10 uM using coelenterazine as substrate incubated for 10 mins by luminescence based microplate reader analysis relative to control; values are per cent of control
Details: not given

SMILES	residual activity
COc1cc(C)c(C(C)C)cc1S(=O)(=O)N(C)c1ccc(C)cc1	100%
COc1cc(C)ccc1S(=O)(=O)n1cnc(C)c1	80%
COc1cc(C)c(C(C)C)cc1S(=O)(=O)N(C)c1cccc(C)c1C	93%
COc1cc(C)c(C(C)C)cc1S(=O)(=O)N(C)c1cc(C)ccc1C	100%
COc1cc(C)c(C(C)C)cc1S(=O)(=O)N(C)c1ncccc1C	100%
COc1cc(C)c(C(C)C)cc1S(=O)(=O)N(C)c1cccc(C)n1	100%
COc1cc(C)c(C(C)C)cc1S(=O)(=O)N(C)c1cccc(C)c1	78%
COc1cc(C)c(C(C)C)cc1S(=O)(=O)n1ccc2ccccc21	94%
CCOc1cc(C)c(C(C)C)cc1S(=O)(=O)n1cnc(C)c1	70%
COc1cc(C)c(C(C)C)cc1S(=O)(=O)n1cnc2ccccc21	45%
COc1cc(C)c(C(C)C)cc1S(=O)(=O)N(C)c1ccccn1	100%
C#CCOc1cc(C)c(C(C)C)cc1S(=O)(=O)n1cnc(C)c1	97%
COc1cc(C)c(C(C)C)cc1S(=O)(=O)Nc1ncccc1C	17%
COc1cc(C)c(C(C)C)cc1S(=O)(=O)Nc1ccccn1	8%
COc1cc(C)c(C(C)C)cc1S(=O)(=O)n1cnc(C)c1	80%
COc1cc(C)c(C(C)C)cc1S(=O)(=O)n1ccc(C)c1	87%
COc1cc(C)c(C(C)C)cc1S(=O)(=O)n1cnc([N+](=O)[O-])c1	67%
COc1cc(C)c(C(C)C)cc1S(=O)(=O)Nc1cccc(C)n1	2%
COc1cc(C)c(C(C)C)cc1S(=O)(=O)N(C)c1ccccc1C	100%

Test system: Huh-7
Assay: Inhibition of pGL3-miR-122 (unknown origin) promotor activity transfected in human Huh-7 cells at 25 uM after 48 hrs by Bright-glo luciferase assay
Format: cell-based
Details: not given
Procedure, shortened: as §1

SMILES	Activity
COc1cc(C)c(C(C)C)cc1S(=O)(=O)N(C)c1ccccc1C	Active

Test system: HEK293
Assay: Inhibition of […] (unknown origin) transfected in HEK293 cells coexpressing CYP26A1 assessed as reduction in luciferase expression at 25 uM after 48 hrs dual luciferase assay
Format: cell-based
Details: Homo sapiens
Procedure, shortened: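 HEK293T cells (no endogenous HNF4α) co-transfected for 4 h with CYP26A1 promoter–firefly luciferase reporter, HNF4α expression plasmid and Renilla control plasmid. Then treated 48 h with 25 μM compound or DMSO (0.25% final). Read by dual luciferase assay, normalized to DMSO.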

SMILES	inhibition
Cc1ccc([N+](=O)[O-])cc1S(=O)(=O)n1c(C)nc2ccccc21	50%
COc1cc(C)c(C(C)C)cc1S(=O)(=O)N(C)c1ccccc1C	50%

Target: microRNA 122
Assay: Inhibition of miR-122 in human Huh-7 cells expressing renilla luciferase gene after 48 hrs by dual luciferase assay
Format: cell-based
Details: not given
Procedure, shortened: (§2)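 Huh7-miR122 stable line (miR-122 site in the Renilla luciferase 3′ UTR, kept in 500 μg/mL G418), seeded 15,000/well. After overnight incubation, treated 48 h with compound or DMSO (0.1% final) in triplicate. Renilla and firefly read by dual luciferase; Renilla normalized to firefly. Dose–response used for EC50.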

SMILES	pEC50
COc1cc(C)c(C(C)C)cc1S(=O)(=O)N(C)c1ccccc1C	4.96

Test system: microRNA 122
Assay: Inhibition of miR-122 in human Huh-7 cells expressing renilla luciferase gene assessed as relative luciferase unit after 48 hrs by dual luciferase assay relative to control
Format: cell-based
Set-up: concentration or dose not given beside the values
Details: not given
Procedure, shortened: as §2

SMILES	Activity
COc1cc(C)c(C(C)C)cc1S(=O)(=O)N(C)c1ccc(C)cc1	82%
CCc1nccn1S(=O)(=O)c1cc(C(C)C)c(C)cc1OC	40%
COc1cc(C)ccc1S(=O)(=O)n1cnc(C)c1	24%
COc1cc(C)c(C(C)C)cc1S(=O)(=O)n1ccnc1	33%
COc1cc(C)c(C(C)C)cc1S(=O)(=O)N(C)c1cccc(C)c1C	80%
COc1cc2c(cc1S(=O)(=O)n1cnc(C)c1)CCCC2	33.3%
COc1cc(C)c(C(C)C)cc1S(=O)(=O)N(C)c1cc(C)ccc1C	77%
COc1cc(C)c(C(C)C)cc1S(=O)(=O)N(C)c1ncccc1C	64%
COc1cc(C)c(C(C)C)cc1S(=O)(=O)N(C)c1cccc(C)n1	107%
COc1cc(C)c(C(C)C)cc1S(=O)(=O)N(C)c1cccc(C)c1	122%
COc1cc(C)c(C(C)C)cc1S(=O)(=O)n1ccc(C)n1	44%
COc1cc(C)c(C(C)C)cc1S(=O)(=O)n1ccc2ccccc21	55%
CCOc1cc(C)c(C(C)C)cc1S(=O)(=O)n1cnc(C)c1	74%
COc1cc(C)c(C(C)C)cc1S(=O)(=O)n1cnc2ccccc21	75%
COc1cc(C)c(C(C)C)cc1S(=O)(=O)n1cc(C)cn1	32%
COc1cc(C)c(C(C)C)cc1S(=O)(=O)N(C)c1ccccn1	89%

SMILES	Activity
C#CCOc1cc(C)c(C(C)C)cc1S(=O)(=O)n1cnc(C)c1	50%
COc1cc(C)c(C(C)C)cc1S(=O)(=O)Nc1ncccc1C	135%
COc1cc(C)c(C(C)C)cc1S(=O)(=O)Nc1ccccn1	88%
COc1cc(C)c(C(C)C)cc1S(=O)(=O)n1cnc(C)c1	100%
COc1cc(C)c(C(C)C)cc1S(=O)(=O)n1cccc1	29%
CCNS(=O)(=O)c1cc(C(C)C)c(C)cc1OC	42%
COc1cc(C)c(C(C)C)cc1S(=O)(=O)n1ccc(C)c1	57%
COc1cc(C)c(C(C)C)cc1S(=O)(=O)n1cnc(-c2ccccc2)c1	35%
COc1cc(C)c(C(C)C)cc1S(=O)(=O)Nc1ccccc1C	32%
COc1cc(C)c(C(C)C)cc1S(=O)(=O)Nc1ccccc1	47%
COc1cc(C)c(C(C)C)cc1S(=O)(=O)n1cnc(Cl)c1Cl	4%
COc1cc(C)c(C(C)C)cc1S(=O)(=O)N(C)C	42%
COc1cc(C)c(C(C)C)cc1S(=O)(=O)n1cnc([N+](=O)[O-])c1	61.1%
COc1cc(C)c(C)cc1S(=O)(=O)n1cnc(C)c1	32%
COc1cc(C)c(C(C)C)cc1S(=O)(=O)Nc1cccc(C)n1	89%
COc1cc(C)c(C(C)C)cc1S(=O)(=O)N(C)c1ccccc1C	104%

Test system: Huh-7
Assay: Inhibition of pGL3-miR-122 (unknown origin) promotor activity transfected in Huh-7 cells harboring HNF6 mutant assessed as reduction in luciferase activity at 25 uM after 48 hrs by Bright-glo luciferase assay
Format: cell-based
Details: not given
Procedure, shortened: as §1

SMILES	inhibition
COc1cc(C)c(C(C)C)cc1S(=O)(=O)N(C)c1ccccc1C	Active

Test system: Huh-7
Assay: Inhibition of pGL3-miR-122 (unknown origin) promotor activity transfected in Huh-7 cells harboring HNF1alpha mutant assessed as reduction in luciferase activity at 25 uM after 48 hrs by Bright-glo luciferase assay
Format: cell-based
Details: not given
Procedure, shortened: as §1

SMILES	inhibition
COc1cc(C)c(C(C)C)cc1S(=O)(=O)N(C)c1ccccc1C	Active

Test system: microRNA 122
Assay: Inhibition of miR-122 in human Huh-7 cells assessed as reduction in primary miR-122 expression at 25 uM incubated for 48 hrs by RT-qPCR analysis
Format: cell-based
Details: not given
Procedure, shortened: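 Huh7 cells treated 48 h with 25 μM compound or 0.1% DMSO. 50 ng total RNA reverse-transcribed with iScript. TaqMan qPCR run for pri-miR-122 and GAPDH in triplicate. Relative level from 2^−ΔΔCt normalized to GAPDH and DMSO. Three independent experiments.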

SMILES	inhibition
COc1cc(C)c(C(C)C)cc1S(=O)(=O)N(C)c1ccccc1C	59%

Test system: not listed separately
Assay: Binding affinity to recombinant C-terminal His-tagged […] (147 to 377 residues) (unknown origin) expressed in Escherichia coli by spectrofluorometer analysis
Set-up: species or system Homo sapiens
Details: not given
Procedure, shortened: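 His-tagged HNF4α ligand-binding domain (aa 147–377) expressed and purified from E. coli. 200 nM protein in PBS pH 7.4 titrated with increasing compound at 25 °C. Intrinsic Trp/Tyr fluorescence read at 330 nm (excitation 280 nm), corrected for buffer and ligand alone. Intensity change versus concentration fitted to Hill equation for KD. Two independent experiments.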

SMILES	pKd
Cc1ccc([N+](=O)[O-])cc1S(=O)(=O)n1c(C)nc2ccccc21	6.08
COc1cc(C)c(C(C)C)cc1S(=O)(=O)N(C)c1ccccc1C	6.36

Test system: microRNA 122
Assay: Inhibition of miR-122 in human Huh-7 cells assessed as reduction in mature miR-122 levels at 25 uM after 48 hrs by RT-qPCR analysis
Format: cell-based
Details: not given
Procedure, shortened: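 Huh7 cells treated 48 h with 25 μM compound or 0.1% DMSO, then total RNA isolated. 15 ng reverse-transcribed with TaqMan miRNA RT primers for miR-122 or RNU19. TaqMan qPCR run over 40 cycles in triplicate. Relative level from 2^−ΔΔCt versus RNU19 and DMSO. Three independent experiments.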

SMILES	inhibition
COc1cc(C)c(C(C)C)cc1S(=O)(=O)N(C)c1ccccc1C	38%

Test system: Hepatitis C virus
Assay: Antiviral activity against HCV infected in human Huh7.5 cells assessed as reduction in viral RNA expression at 10 uM pretreated for 1 hr followed by viral infection and measured after 48 hrs by RT-qPCR analysis
Format: functional, Hepacivirus hominis
Set-up: scale not given: the % may be the effect or the level left
Details: time 49 hrs
Procedure, shortened: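 Huh7.5 cells pretreated 1 h with compound (10 μM) or DMSO, then infected with HCV (MOI 0.5) in compound-containing DMEM; medium replaced with compound medium at 5 h post-infection. At 48 h post-infection, RNA extracted. HCV and 18S RNA copy numbers quantified by RT-qPCR against standards. HCV RNA normalized to 18S, then to DMSO control.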

SMILES	Activity
COc1cc(C)c(C(C)C)cc1S(=O)(=O)N(C)c1ccccc1C	88%

Test system: Huh-7
Assay: Inhibition of pGL3-miR-122 (unknown origin) promotor activity transfected in Huh-7 cells harboring HNF3beta mutant assessed as reduction in luciferase activity at 25 uM after 48 hrs by Bright-glo luciferase assay
Format: cell-based
Details: not given
Procedure, shortened: as §1

SMILES	inhibition
COc1cc(C)c(C(C)C)cc1S(=O)(=O)N(C)c1ccccc1C	Active

Test system: not listed separately
Assay: Effect on non-miR-122 pathway in human Huh-7 cells harboring psi-check empty vector assessed as increase in luminescence at 10 uM after 48 hrs by dual luciferase assay relative to control
Format: functional
Details: not given
Procedure, shortened: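 Huh7 cells transfected with psiCHECK-empty reporter (miR-122 site replaced by a non-targeted linker) for 2 h. Medium then replaced with compound at 10 μM or DMSO (0.1% final), in triplicate. Renilla/firefly read by dual luciferase after 48 h, normalized to DMSO. At least three independent experiments, mean ± SD.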

SMILES	Activity
COc1cc(C)c(C(C)C)cc1S(=O)(=O)N(C)c1ccc(C)cc1	218%
COc1cc(C)c(C(C)C)cc1S(=O)(=O)N(C)c1cccc(C)c1C	225%
COc1cc(C)c(C(C)C)cc1S(=O)(=O)N(C)c1cc(C)ccc1C	245%
COc1cc(C)c(C(C)C)cc1S(=O)(=O)N(C)c1ncccc1C	87%
COc1cc(C)c(C(C)C)cc1S(=O)(=O)N(C)c1cccc(C)n1	117%
COc1cc(C)c(C(C)C)cc1S(=O)(=O)N(C)c1cccc(C)c1	103%
COc1cc(C)c(C(C)C)cc1S(=O)(=O)N(C)c1ccccn1	88%
COc1cc(C)c(C(C)C)cc1S(=O)(=O)n1cnc(C)c1	127%
COc1cc(C)c(C(C)C)cc1S(=O)(=O)N(C)c1ccccc1C	90%

Test system: microRNA 122
Assay: Inhibition of miR-122 in human Huh-7 cells assessed as reduction in E-cadherin expression at 25 uM incubated for 48 hrs by Western blot analysis
Format: cell-based
Details: not given
Procedure, shortened: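 Huh7 cells treated 48 h at 37 °C with compound or DMSO (0.1% final), then lysed and run on 10% SDS-PAGE. Transferred to PVDF, blocked in 5% BSA/TBST. Probed overnight at 4 °C with anti-E-cadherin or anti-GAPDH (1:1000), then HRP anti-rabbit (1:2500), and detected by chemiluminescence. GAPDH used as internal control.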

SMILES	inhibition
COc1cc(C)c(C(C)C)cc1S(=O)(=O)N(C)c1ccccc1C	Active

Test system: Huh-7
Assay: Cytotoxicity against human Huh-7 cells assessed as reduction in cell viability at 10 to 25 uM after 48 hrs by XTT assay
Format: toxicity, cell-based
Details: huh-7, 48 h, dose 10-25 µM
Procedure, shortened: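 Huh7 cells given compound for 48 h, then XTT reagent activated with menadione. Absorbance at 450 nm minus 630 nm read immediately and after 4 h; viability taken as the difference between the two readings.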

SMILES	Activity
COc1cc(C)c(C(C)C)cc1S(=O)(=O)N(C)c1ccccc1C	Non-Toxic

Test system: Huh-7
Assay: Inhibition of pGL3-miR-122 (unknown origin) promotor activity transfected in Huh-7 cells harboring AP-1 mutant assessed as reduction in luciferase activity at 25 uM after 48 hrs by Bright-glo luciferase assay
Format: cell-based
Details: not given
Procedure, shortened: as §1

SMILES	inhibition
COc1cc(C)c(C(C)C)cc1S(=O)(=O)N(C)c1ccccc1C	Active
